This note sets out measurements from ChEMBL document CHEMBL5649170, “Sustained microglial depletion with CSF1R inhibitor impairs parenchymal plaque development in an Alzheimer's disease model” (Nat Commun, 2019).

SMILES strings stand for the structures. Activity calls are given as the source filed them. The calls are words filed in the database; no cut-off is given here. A value given as a limit tells only on which side of the number the result lay.

For data set [1], the system named is Mus musculus. Kind of data set: Antialzheimer activity in mouse harboring CX3CR1-GFP+/- assessed as microglial elimination in brain at 600 ppm administered as chow for 7 days relative to control. The data set is classed as functional. The following applies: route po, time 7 day.
The nature of data set [2]: Drug concentration in 5XFAD mouse brain at 600 ppm administered as rodent chow starting from 1.5 months and measured after 5 months. It counts as ADME, tissue-based. The following applies: route po, time 3.5 months, read-out: Ct. A digest of the protocol:
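WT or 5xFAD mice were fed PLX3397 in AIN-76A chow at 600 ppm or 75 ppm from 1.5 to 5 months of age. Terminal brain and plasma drug concentrations were determined at study end.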

Data set [3] concerns the target Aurora kinase A (Homo sapiens, UniProt O14965). Kind of data set: Inhibition of AURKA (unknown origin).
Data set [4] addresses Cytoplasmic tyrosine-protein kinase BMX (Homo sapiens, UniProt P51813). Put plainly: Inhibition of BMX (unknown origin).
In data set [5] the target is Dual specificity protein kinase CLK2 (Homo sapiens, UniProt P49760). Put plainly: Inhibition of CLK2 (unknown origin).
Chain of Dual specificity protein kinase CLK2 (P49760 whole entry): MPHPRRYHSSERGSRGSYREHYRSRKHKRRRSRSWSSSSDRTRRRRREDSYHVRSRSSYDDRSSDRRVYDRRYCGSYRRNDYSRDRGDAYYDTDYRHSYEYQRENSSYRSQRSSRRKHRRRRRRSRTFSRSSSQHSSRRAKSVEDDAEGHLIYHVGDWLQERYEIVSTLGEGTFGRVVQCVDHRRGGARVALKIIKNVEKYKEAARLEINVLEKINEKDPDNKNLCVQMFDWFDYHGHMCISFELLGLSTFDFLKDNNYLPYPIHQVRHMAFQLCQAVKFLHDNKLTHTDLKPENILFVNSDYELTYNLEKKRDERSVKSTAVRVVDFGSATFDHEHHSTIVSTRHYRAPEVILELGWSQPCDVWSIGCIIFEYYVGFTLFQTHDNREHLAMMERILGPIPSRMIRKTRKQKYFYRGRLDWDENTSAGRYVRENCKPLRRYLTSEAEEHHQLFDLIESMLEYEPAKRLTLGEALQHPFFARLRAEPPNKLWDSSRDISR
The target in data set [6] is Tyrosine-protein kinase Fyn (Homo sapiens, UniProt P06241). Put plainly: Inhibition of FYN (unknown origin).
Data set [7] addresses Leukocyte tyrosine kinase receptor (Homo sapiens, UniProt P29376). Kind of data set: Inhibition of LTK (unknown origin).
Data set [8] has as its target Mitogen-activated protein kinase kinase kinase kinase 4 (Homo sapiens, UniProt O95819). Kind of data set: Inhibition of MAP4K4 (unknown origin).
Data set [9] addresses Serine/threonine-protein kinase N1 (Homo sapiens, UniProt Q16512). Put plainly: Inhibition of PKN1 (unknown origin).
Data set [10] addresses Proto-oncogene tyrosine-protein kinase receptor Ret (Homo sapiens, UniProt P07949). Put plainly: Inhibition of RET (unknown origin).
The target in data set [11] is Ribosomal protein S6 kinase alpha-1 (Homo sapiens, UniProt Q15418). Put plainly: Inhibition of RPS6KA1 (unknown origin).
Chain of Ribosomal protein S6 kinase alpha-1 (Q15418 whole entry): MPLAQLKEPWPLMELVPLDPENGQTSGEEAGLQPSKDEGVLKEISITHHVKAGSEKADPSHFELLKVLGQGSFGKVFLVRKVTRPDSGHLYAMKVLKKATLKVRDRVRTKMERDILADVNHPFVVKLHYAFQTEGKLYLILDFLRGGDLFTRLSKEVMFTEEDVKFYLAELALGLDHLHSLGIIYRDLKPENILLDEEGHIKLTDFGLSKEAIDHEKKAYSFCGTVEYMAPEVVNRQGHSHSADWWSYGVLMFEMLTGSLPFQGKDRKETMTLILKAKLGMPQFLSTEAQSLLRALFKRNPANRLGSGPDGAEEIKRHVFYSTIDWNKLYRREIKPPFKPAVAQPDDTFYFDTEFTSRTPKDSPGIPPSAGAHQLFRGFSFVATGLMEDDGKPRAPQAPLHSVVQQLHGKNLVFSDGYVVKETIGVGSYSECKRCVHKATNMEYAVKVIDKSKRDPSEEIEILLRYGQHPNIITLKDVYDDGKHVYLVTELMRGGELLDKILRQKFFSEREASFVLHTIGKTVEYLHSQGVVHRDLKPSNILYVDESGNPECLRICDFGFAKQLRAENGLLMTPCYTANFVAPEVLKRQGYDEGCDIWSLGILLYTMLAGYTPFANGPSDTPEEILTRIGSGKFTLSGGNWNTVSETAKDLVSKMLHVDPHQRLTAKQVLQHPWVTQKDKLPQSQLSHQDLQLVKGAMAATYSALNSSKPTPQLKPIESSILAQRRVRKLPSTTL
The target of data set [12] is Sphingosine kinase 1 (Homo sapiens, UniProt Q9NYA1). Kind of data set: Inhibition of SPHK1 (unknown origin).
Chain of Sphingosine kinase 1 (Q9NYA1 whole entry): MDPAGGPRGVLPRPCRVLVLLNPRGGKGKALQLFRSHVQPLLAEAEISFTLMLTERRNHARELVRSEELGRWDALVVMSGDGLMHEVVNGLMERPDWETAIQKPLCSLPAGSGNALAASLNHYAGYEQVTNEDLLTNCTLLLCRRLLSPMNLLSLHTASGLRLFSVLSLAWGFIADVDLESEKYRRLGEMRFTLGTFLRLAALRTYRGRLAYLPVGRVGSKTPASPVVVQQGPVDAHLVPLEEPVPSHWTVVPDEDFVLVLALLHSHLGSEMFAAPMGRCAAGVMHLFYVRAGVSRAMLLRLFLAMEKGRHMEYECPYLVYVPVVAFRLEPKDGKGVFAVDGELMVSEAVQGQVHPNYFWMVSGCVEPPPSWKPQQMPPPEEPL
Data set [13] is described as follows: Drug concentration in wildtype mouse plasma at 1200 ppm administered as rodent chow for 10 to 24 weeks. It counts as ADME, cell-free. The following applies: po, time 10-24 weeks. A digest of the protocol:
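WT or 5xFAD mice were started at 1.5 months of age on PLX5622 formulated at 1200 ppm in AIN-76A chow, with control chow as comparison. Feeding ran for 10 or 24 weeks. Terminal plasma and brain drug levels were then measured. Groups were sex-balanced and compared by two-tailed independent t-test.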

The subject of data set [14] is Mus musculus. Put plainly: Antialzheimer activity in 5XFAD mouse assessed as number of Iba positive cells per FOV in retro spinal cortex at 1200 ppm administered as rodent chow starting from 1.5 months and measured after 4 months (reference value: 210 to 529). It counts as functional. The following applies: route po, time 2.5 months, 1825 h.
Data set [15] concerns Mus musculus. Put plainly: Antialzheimer activity in 5XFAD mouse assessed as microglial elimination at 1200 ppm administered as rodent chow for 24 weeks relative to control. It counts as functional. The note with it: route po.
The test system of data set [16] is Mus musculus. Kind of data set: Antialzheimer activity in 5XFAD mouse assessed as amyloidbeta40 level in detergent insoluble thalamus fraction measured per microgram protein at 1200 ppm administered as rodent chow starting from 1.5 months and measured after 7 months by ELISA (reference value: 57.876 to 502395 pg). The data set is classed as functional. The following applies: route po, time 5.5 months, 4015 h. A digest of the protocol: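 PLX5622 at 1200 ppm in chow given to 5xFAD mice from 1.5 months to 4 or 7 months of age; cortex and thalamus homogenized in TPER (detergent-soluble), pellets re-homogenized in 70% formic acid and spun 100,000 g, 1 h, 4 °C (insoluble); protein by Bradford/Lowry; Aβ species measured by Meso Scale electrochemiluminescence immunoassay, normalized to protein; n = 7–8 per group at 7 months.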

The subject of data set [17] is Mus musculus. Kind of data set: Antialzheimer activity in 5XFAD mouse assessed as alteration in plaque morphology in cortex at 1200 ppm administered as rodent chow starting from 1.5 months and measured after 7 months by Thio-S labeling based confocal microscopic analysis. It counts as functional, organism-based. The note with it: route po, time 5.5 months.
Data set [18] can be described thus: Effect on C1qa gene expression in wild type mouse cortex at 1200 ppm administered as rodent chow starting from 1.5 months and measured after 7 months by RNA-Seq analysis (reference value: 16.071 to 20.526 RPKM). It counts as functional. The note with it: route po, time 5.5 months, 4015 h. In a few lines:
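WT and 5xFAD mice were treated with 1200 ppm PLX5622 chow or control chow from 1.5 to 7 months of age. Brains were microdissected into cortex, hippocampus and thalamus, and RNA was extracted from tissue powder. Whole-transcriptome RNA-Seq libraries were sequenced, with n = 4 per group per region (48 samples).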

Data set [19] is described as follows: Effect on Ctsz gene expression in 5XFAD mouse hippocampus at 1200 ppm administered as rodent chow starting from 1.5 months and measured after 7 months by RNA-Seq analysis (reference value: 34.576 to 51.120 RPKM). The following applies: route po, time 5.5 months, 4015 h. It counts as functional.
A short description of data set [20]: Effect on Itgax gene expression in 5XFAD mouse hippocampus at 1200 ppm administered as rodent chow starting from 1.5 months and measured after 7 months by RNA-Seq analysis (reference value: 2.202 to 4.490 RPKM). It counts as functional. The note with it: route po, time 5.5 months, 4015 h.
The nature of data set [21]: Effect on Nrg3 gene expression in wildtype mouse hippocampus assessed as percent change in Reads Per kilo base per Million mapped reads at 1200 ppm administered as rodent chow starting from 1.5 months and measured after 7 months by RNA-Seq analysis (reference value: 84.058 to 111.732 %). It counts as functional. The following applies: route po, time 5.5 months, 4015 h.

Data set [22] can be described thus: Prevention of Rnf217 gene downregulation in 5XFAD mouse hippocampus assessed as percent change in Reads Per kilo base per Million mapped reads at 1200 ppm administered as rodent chow starting from 1.5 months and measured after 7 months by RNA-Seq analysis (reference value: 66.726 to 80.840 %). The data set is classed as functional. The following applies: route po, time 5.5 months, 4015 h.

Data set [23] deals with Mus musculus. Put plainly: Prevention of P2ry12 gene upregulation in 5XFAD mouse hippocampus at 1200 ppm administered as rodent chow starting from 1.5 months and measured after 7 months by Nanostring analysis. It counts as functional, tissue-based. The note with it: route po, time 5.5 months.

Chain of Aurora kinase A (O14965 whole entry): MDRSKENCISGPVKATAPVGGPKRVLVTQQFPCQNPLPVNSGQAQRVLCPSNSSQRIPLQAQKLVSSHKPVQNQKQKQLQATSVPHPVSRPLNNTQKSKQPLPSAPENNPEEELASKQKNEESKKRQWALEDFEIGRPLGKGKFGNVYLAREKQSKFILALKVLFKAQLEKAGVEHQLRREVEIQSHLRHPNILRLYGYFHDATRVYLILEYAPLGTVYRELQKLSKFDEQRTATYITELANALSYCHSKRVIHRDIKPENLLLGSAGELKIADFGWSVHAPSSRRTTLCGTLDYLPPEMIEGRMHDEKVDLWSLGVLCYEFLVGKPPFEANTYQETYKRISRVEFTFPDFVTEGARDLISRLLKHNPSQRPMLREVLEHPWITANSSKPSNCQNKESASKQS
Chain of Serine/threonine-protein kinase N1 (Q16512 whole entry): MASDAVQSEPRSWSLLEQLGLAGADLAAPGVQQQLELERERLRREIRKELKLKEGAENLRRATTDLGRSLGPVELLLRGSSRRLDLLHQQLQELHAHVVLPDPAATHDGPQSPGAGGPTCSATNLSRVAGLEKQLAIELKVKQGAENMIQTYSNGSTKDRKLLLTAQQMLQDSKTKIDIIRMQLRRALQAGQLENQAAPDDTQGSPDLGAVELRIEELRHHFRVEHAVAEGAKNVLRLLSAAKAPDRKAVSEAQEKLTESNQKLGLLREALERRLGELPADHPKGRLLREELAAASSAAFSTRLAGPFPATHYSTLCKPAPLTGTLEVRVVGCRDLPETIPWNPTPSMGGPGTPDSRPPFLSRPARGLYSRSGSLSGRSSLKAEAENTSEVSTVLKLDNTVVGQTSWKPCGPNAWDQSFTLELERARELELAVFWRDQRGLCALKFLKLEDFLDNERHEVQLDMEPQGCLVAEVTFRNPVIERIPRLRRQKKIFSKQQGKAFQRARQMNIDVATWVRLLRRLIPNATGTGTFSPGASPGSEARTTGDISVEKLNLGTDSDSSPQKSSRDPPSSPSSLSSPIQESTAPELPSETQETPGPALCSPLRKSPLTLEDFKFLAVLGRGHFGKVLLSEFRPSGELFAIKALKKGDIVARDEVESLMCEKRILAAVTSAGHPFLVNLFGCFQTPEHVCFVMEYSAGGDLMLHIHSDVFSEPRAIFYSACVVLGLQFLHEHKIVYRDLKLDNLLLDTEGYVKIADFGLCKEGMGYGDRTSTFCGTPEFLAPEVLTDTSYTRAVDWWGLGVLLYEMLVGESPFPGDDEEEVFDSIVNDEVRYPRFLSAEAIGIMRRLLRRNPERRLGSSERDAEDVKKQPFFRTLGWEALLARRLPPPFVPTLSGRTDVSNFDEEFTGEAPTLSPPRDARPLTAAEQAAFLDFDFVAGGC
Chain of Leukocyte tyrosine kinase receptor (P29376 whole entry): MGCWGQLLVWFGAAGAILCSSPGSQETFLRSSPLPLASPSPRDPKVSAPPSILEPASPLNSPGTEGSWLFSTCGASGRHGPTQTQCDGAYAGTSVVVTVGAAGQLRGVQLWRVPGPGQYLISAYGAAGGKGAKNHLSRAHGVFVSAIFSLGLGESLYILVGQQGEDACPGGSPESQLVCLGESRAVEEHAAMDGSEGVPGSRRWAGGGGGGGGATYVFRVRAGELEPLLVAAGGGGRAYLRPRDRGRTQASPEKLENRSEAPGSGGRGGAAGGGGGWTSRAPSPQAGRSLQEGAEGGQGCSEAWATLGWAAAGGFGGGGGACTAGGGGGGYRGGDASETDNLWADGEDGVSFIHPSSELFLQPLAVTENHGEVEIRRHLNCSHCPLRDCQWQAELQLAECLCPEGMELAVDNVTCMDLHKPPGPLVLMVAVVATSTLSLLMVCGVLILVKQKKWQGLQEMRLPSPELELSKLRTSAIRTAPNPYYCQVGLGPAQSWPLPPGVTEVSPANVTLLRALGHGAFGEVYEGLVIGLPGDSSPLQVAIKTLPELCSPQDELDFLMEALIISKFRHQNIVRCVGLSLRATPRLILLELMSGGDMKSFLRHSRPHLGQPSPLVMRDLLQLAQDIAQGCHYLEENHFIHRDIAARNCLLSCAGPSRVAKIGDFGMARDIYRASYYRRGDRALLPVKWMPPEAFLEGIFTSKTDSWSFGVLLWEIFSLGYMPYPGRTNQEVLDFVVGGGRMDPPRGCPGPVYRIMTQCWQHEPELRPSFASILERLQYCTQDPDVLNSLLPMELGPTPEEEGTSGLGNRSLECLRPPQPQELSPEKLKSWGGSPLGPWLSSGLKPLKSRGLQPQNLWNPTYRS
Chain of Proto-oncogene tyrosine-protein kinase receptor Ret (P07949 whole entry): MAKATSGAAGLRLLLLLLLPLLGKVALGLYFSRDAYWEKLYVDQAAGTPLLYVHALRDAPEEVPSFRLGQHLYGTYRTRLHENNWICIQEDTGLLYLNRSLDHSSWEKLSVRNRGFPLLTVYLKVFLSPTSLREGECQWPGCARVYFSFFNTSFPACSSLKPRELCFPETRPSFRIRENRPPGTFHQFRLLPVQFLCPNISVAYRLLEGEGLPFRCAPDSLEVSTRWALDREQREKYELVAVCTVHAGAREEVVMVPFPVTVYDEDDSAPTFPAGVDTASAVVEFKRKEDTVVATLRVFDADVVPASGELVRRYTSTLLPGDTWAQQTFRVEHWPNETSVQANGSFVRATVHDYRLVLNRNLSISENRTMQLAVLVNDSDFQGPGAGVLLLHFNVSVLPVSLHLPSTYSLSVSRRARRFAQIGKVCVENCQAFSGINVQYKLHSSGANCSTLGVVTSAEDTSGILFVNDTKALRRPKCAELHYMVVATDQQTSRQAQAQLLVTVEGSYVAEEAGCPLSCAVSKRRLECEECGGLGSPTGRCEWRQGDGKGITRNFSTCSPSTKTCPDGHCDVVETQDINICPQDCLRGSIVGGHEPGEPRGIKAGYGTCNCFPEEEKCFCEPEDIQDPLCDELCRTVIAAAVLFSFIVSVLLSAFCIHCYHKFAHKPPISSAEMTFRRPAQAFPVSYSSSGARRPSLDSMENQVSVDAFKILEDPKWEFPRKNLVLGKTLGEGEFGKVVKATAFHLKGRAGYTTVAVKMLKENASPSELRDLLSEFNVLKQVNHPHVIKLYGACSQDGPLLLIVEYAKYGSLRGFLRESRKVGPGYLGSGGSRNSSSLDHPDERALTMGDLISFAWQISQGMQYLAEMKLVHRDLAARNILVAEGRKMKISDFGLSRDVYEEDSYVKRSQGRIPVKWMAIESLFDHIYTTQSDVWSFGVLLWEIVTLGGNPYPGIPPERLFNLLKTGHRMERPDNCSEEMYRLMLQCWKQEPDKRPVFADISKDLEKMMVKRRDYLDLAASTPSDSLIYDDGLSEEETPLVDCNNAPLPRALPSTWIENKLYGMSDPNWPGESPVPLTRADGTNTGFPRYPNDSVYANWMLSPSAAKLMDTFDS

`FC(F)(F)c1ccc(CNc2ccc(Cc3c[nH]c4ncc(Cl)cc34)cn2)cn1` [PEXIDARTINIB]: in data set [1], the Activity was more than 99%. The concentration at 2555 h in [2] worked out at 5.6 µM.
For the compound `COc1ncc(F)cc1CNc1ccc(Cc2c[nH]c3ncc(C)cc23)c(F)n1` [PLX-5622], the IC50 in [3], in data set [4], in data set [5], in [6], in [7] and in data set [8] was more than 1 µM throughout. Also, the IC50 in [9], in [10], in [11] and in data set [12] was more than 1 µM each time. The compound further came in with a concentration in data set [13] of 17.8 µM. The Activity is on record as 0 in data set [14]; 97% in [15]; 100.854 pg in data set [16]; 0 RPKM in data set [18]; 16.426 RPKM in [19]; 0.155 RPKM in data set [20]. For the same compound, the figures for the Activity in [21] and in data set [22] were 59.872% and 95.371%, respectively. In addition, the outcome in [17] and in [23] was Active.
